ChEMBL document CHEMBL1123867, “Anticonvulsant O-alkyl sulfamates. 2,3:4,5-Bis-O-(1-methylethylidene)-beta-D-fructopyranose sulfamate and related compounds” (1987)
The source made the active and inactive calls. No cut-off for these calls is given here.

Experiments:
Mus musculus [1] = experiment: Anticonvulsant activity by using a standard maximal electroshock test (MES) in mice, by 100 mg/kg intraperitoneal administration; i= Inactive; type: functional, organism-based; parameters: dose 100 mg/kg
Method in brief: (§1)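 Supramaximal electroshock: 50-mA current (60 Hz, 0.20 s) via corneal electrodes induced hind-limb tonic extension; inhibition of this component scored as activity. Mice dosed ip and/or po in aqueous solution or suspension (ca. 0.1% Tween 80, distilled water). Tested at 30, 60, 120 and 240 min (sometimes 45 min); ten mice per time point.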

Mus musculus [2] = experiment: Anticonvulsant activity by using a standard maximal electroshock test (MES) in mice, by 200 mg/kg intraperitoneal administration of the compound; I=inactive, 0-10% block; type: functional, organism-based; parameters: dose 200 mg/kg; method in brief: as §1
Mus musculus [3] = experiment: Anticonvulsant activity by using a standard maximal electroshock test (MES) in mice, by 400 mg/kg peroral administration of the compound; I=inactive, 0-10% block; type: functional, organism-based; parameters: dose 400 mg/kg; method in brief: as §1
Mus musculus [4] = experiment: Percentage block of the hind-limb tonic-extensor seizure was determined after application of an electric shock to mice for 60 min followed by 200 mg/kg intraperitoneal dose; type: functional
Method in brief: (§2)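 Mouse MES test: supramaximal seizure from a 50-mA current (60 Hz, 0.20-s) through corneal electrodes. […] Ten mice per time point. Compound given in aqueous solution or in suspension in ca. 0.1% Tween 80 and distilled water. Free food and water except during testing.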

Mus musculus [5] = experiment: Percentage block of the hind-limb tonic-extensor seizure was determined after application of an electric shock to mice for 60 min followed by 400 mg/kg peroral dose; type: functional; conditions: route oral; method in brief: as §2
Mus musculus [6] = experiment: Percentage block of the hind-limb tonic-extensor seizure was determined after application of an electric shock to mice for 120 min followed by 200 mg/kg intraperitoneal dose; type: functional; method in brief: as §1
Mus musculus [7] = experiment: Percentage block of the hind-limb tonic-extensor seizure was determined after application of an electric shock to mice for 120 min followed by 400 mg/kg peroral dose; type: functional; conditions: route oral; method in brief: as §1
Mus musculus [8] = experiment: Percentage block of the hind-limb tonic-extensor seizure was determined after application of an electric shock to mice for 30 min followed by 200 mg/kg intraperitoneal dose; type: functional; method in brief: as §1
Mus musculus [9] = experiment: Percentage block of the hind-limb tonic-extensor seizure was determined after application of an electric shock to mice for 30 min followed by 400 mg/kg peroral dose; type: functional; conditions: route oral; method in brief: as §1
Mus musculus [10] = experiment: Percentage block of the hind-limb tonic-extensor seizure was determined after application of an electric shock to mice for 240 min followed by 200 mg/kg intraperitoneal dose; type: functional; method in brief: as §1
Mus musculus [11] = experiment: Percentage block of the hind-limb tonic-extensor seizure was determined after application of an electric shock to mice for 240 min followed by 400 mg/kg peroral dose; type: functional; conditions: route oral; method in brief: as §1
Mus musculus [12] = experiment: Anticonvulsant activity by using a standard maximal electroshock test (MES) in mice, by 100 mg/kg intraperitoneal administration of the compound; I=inactive, 0-10% block; type: functional, organism-based; parameters: dose 100 mg/kg; method in brief: as §1
Mus musculus [13] = experiment: Anticonvulsant activity by using a standard maximal electroshock test (MES) in mice, by 200 mg/kg peroral administration of the compound; I=inactive, 0-10% block; type: functional, organism-based; parameters: dose 200 mg/kg; method in brief: as §1
Mus musculus [14] = experiment: Percentage block of the hind-limb tonic-extensor seizure was determined after application of an electric shock to mice for 60 min followed by 100 mg/kg intraperitoneal dose; type: functional; method in brief: as §1
Mus musculus [15] = experiment: Percentage block of the hind-limb tonic-extensor seizure was determined after application of an electric shock to mice for 120 min followed by 100 mg/kg intraperitoneal dose; type: functional; method in brief: as §1
Mus musculus [16] = experiment: Percentage block of the hind-limb tonic-extensor seizure was determined after application of an electric shock to mice for 120 min followed by 200 mg/kg peroral dose; type: functional; conditions: route oral; method in brief: as §1
Mus musculus [17] = experiment: Percentage block of the hind-limb tonic-extensor seizure was determined after application of an electric shock to mice for 30 min followed by 100 mg/kg intraperitoneal dose; type: functional; method in brief: as §1
Mus musculus [18] = experiment: Percentage block of the hind-limb tonic-extensor seizure was determined after application of an electric shock to mice for 30 min followed by 200 mg/kg peroral dose; type: functional; conditions: route oral; method in brief: as §1
Mus musculus [19] = experiment: Percentage block of the hind-limb tonic-extensor seizure was determined after application of an electric shock to mice for 240 min followed by 100 mg/kg intraperitoneal dose; type: functional; method in brief: as §1
Mus musculus [20] = experiment: Percentage block of the hind-limb tonic-extensor seizure was determined after application of an electric shock to mice for 240 min followed by 200 mg/kg peroral dose; type: functional; conditions: route oral; method in brief: as §1
Mus musculus [21] = experiment: Percentage block of the hind-limb tonic-extensor seizure was determined after application of an electric shock to mice for followed by 200 mg/kg peroral dose; conditions: route oral
Mus musculus [22] = experiment: Percentage block of the hind-limb tonic-extensor seizure was determined after application of an electric shock to mice for 60 min followed by 200 mg/kg peroral dose; type: functional; conditions: route oral; method in brief: as §2
Mus musculus [23] = experiment: Anticonvulsant activity by using a standard maximal electroshock test (MES) in mice, by 100 mg/kg intraperitoneal administration of the compound; i =inactive; type: functional, organism-based; parameters: dose 100 mg/kg; method in brief: as §1
Mus musculus [24] = experiment: Anticonvulsant activity by using a standard maximal electroshock test (MES) in mice by intraperitoneal administration of the compound; type: functional; conditions: ip; method in brief: as §1
Mus musculus [25] = experiment: Anticonvulsant activity following p.o. administration by standard maximal electroshock test in mice.; type: functional; conditions: po; method in brief: as §1
Mus musculus [26] = experiment: Percentage block of the hind-limb tonic-extensor seizure was determined after application of an electric shock to mice for 30 min followed by 50 mg/kg intraperitoneal dose; type: functional; method in brief: as §1
Mus musculus [27] = experiment: LD50 of compound after ip administration after 24 hrs was determined; type: functional
Mus musculus [28] = experiment: Percentage block of the hind-limb tonic-extensor seizure was determined after application of an electric shock to mice for 60 min followed by 50 mg/kg intraperitoneal dose; type: functional; method in brief: as §2
Mus musculus [29] = experiment: Percentage block of the hind-limb tonic-extensor seizure was determined after application of an electric shock to mice for 120 min followed by 100 mg/kg peroral dose; type: functional; conditions: route oral; method in brief: as §1
Mus musculus [30] = experiment: Percentage block of the hind-limb tonic-extensor seizure was determined after application of an electric shock to mice for 30 min followed by 100 mg/kg peroral dose; type: functional; conditions: route oral; method in brief: as §1
Mus musculus [31] = experiment: Percentage block of the hind-limb tonic-extensor seizure was determined after application of an electric shock to mice for 120 min followed by 50 mg/kg intraperitoneal dose; type: functional; method in brief: as §1
Mus musculus [32] = experiment: Percentage block of the hind-limb tonic-extensor seizure was determined after application of an electric shock to mice for 240 min followed by 100 mg/kg peroral dose; type: functional; conditions: route oral; method in brief: as §1
Mus musculus [33] = experiment: Percentage block of the hind-limb tonic-extensor seizure was determined after application of an electric shock to mice for 240 min followed by 50 mg/kg intraperitoneal dose; type: functional; method in brief: as §1
Mus musculus [34] = experiment: Neurotoxic dose ED50 after po administration in mice at 1 hrs was determined; type: functional
Method in brief: (§3)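 Neurotoxicity measured in mice with the rotoreel test after oral dosing. TD50 is the neurotoxic dose ED50, read at 1 h (peak time for TD50) and at 4 h (approximate peak time for the MES ED50). Compound was given as an aqueous solution or as a suspension in about 0.1% Tween 80 in distilled water. Animals had free access to food and water except during testing.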

Mus musculus [35] = experiment: Percentage block of the hind-limb tonic-extensor seizure was determined after application of an electric shock to mice for 60 min followed by 100 mg/kg peroral dose; type: functional; conditions: route oral; method in brief: as §2
Mus musculus [36] = experiment: Neurotoxic dose ED50 after po administration in mice at 4 hrs was determined; type: functional; method in brief: as §3

Structure (SMILES): CC1(C)OC2C3OC(C)(C)O[C@]3(CO)OC[C@H]2O1 (stereo not given in full)
- ED50 (Mus musculus [1]): inactive
- ED50 (Mus musculus [2]): inactive
- ED50 (Mus musculus [3]): inactive
- Block (Mus musculus [4]): 0%
- Block (Mus musculus [5]): 0%
- Block (Mus musculus [6]): 0%
- Block (Mus musculus [7]): 0%
- Block (Mus musculus [8]): 0%
- Block (Mus musculus [9]): 0%
- Block (Mus musculus [10]): 0%
- Block (Mus musculus [11]): 0%

Structure (SMILES): CC1(C)C2CCC(COS(N)(=O)=O)C1C2 (stereo not given)
- ED50 (Mus musculus [12]): inactive
- ED50 (Mus musculus [13]): inactive
- Block (Mus musculus [14]): 10%
- Block (Mus musculus [15]): 0%
- Block (Mus musculus [16]): 10%
- Block (Mus musculus [17]): 10%
- Block (Mus musculus [18]): 10%
- Block (Mus musculus [19]): 0%
- Block (Mus musculus [20]): 0%
- Block (Mus musculus [21]): 10%

Structure (SMILES): CC1(C)OC2C3OC(C)(C)O[C@]3(COS(=O)(=O)Nc3ccccc3)OC[C@H]2O1 (stereo not given in full)
- ED50 (Mus musculus [12]): inactive
- ED50 (Mus musculus [13]): inactive
- Block (Mus musculus [14]): 0%
- Block (Mus musculus [15]): 0%
- Block (Mus musculus [16]): 0%
- Block (Mus musculus [17]): 0%
- Block (Mus musculus [18]): 0%
- Block (Mus musculus [19]): 0%
- Block (Mus musculus [20]): 0%
- Block (Mus musculus [22]): 0%

Structure (SMILES): COC1(COS(N)(=O)=O)OC(CO)[C@@H](O)C1O (stereo not given in full)
- ED50 (Mus musculus [23]): inactive

Structure (SMILES): CC1(C)O[C@@H]2[C@@H](CO[C@@]3(COS(N)(=O)=O)OC(C)(C)O[C@@H]23)O1 [TOPIRAMATE]
- ED50 (Mus musculus [24]): 64 mg/kg
- ED50 (Mus musculus [25]): 61 mg/kg
- Block (Mus musculus [26]): 20%
- LD50 (Mus musculus [27]): > 1000 mg/kg
- Block (Mus musculus [28]): 60%
- Block (Mus musculus [29]): 80%
- Block (Mus musculus [30]): 40%
- Block (Mus musculus [31]): 70%
- Block (Mus musculus [32]): 100%
- Block (Mus musculus [33]): 50%
- TD50 (Mus musculus [34]): 407 mg/kg
- Block (Mus musculus [35]): 80%
- TD50 (Mus musculus [36]): 1100 mg/kg
